Reference: article PMC3055681 (Neuropsychopharmacology : official publication of the …, 2010)
Entries after “also recorded” stand apart in the source; their conditions may differ. Read-outs that look alike come from different tables or passages of the source.

Experiments:
α4β2 nAChRs = settings: ref Glick et al., 2000; cited from earlier work
α6/4β4 nAChRs = α6/4β4 nAChRs (Homo sapiens, UniProt P30926+P43681+Q15825); test: Binding affinity for α6/4β4 nAChRs; settings: ratio of binding affinities
[1] = system: Wistar rats consuming 20% ethanol; test: Intermittent access 20% ethanol two-bottle-choice drinking paradigm; format: in vivo
Summary of the method: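 Individually housed rats on a reversed 12-h light cycle had intermittent access to 20% (v/v) ethanol versus water in a two-bottle choice. Once baseline drinking was stable, test compound or saline was given s.c. 30 min before bottles were presented. Injections were 7 days apart in a Latin square, each rat serving as its own control. Intake (g/kg) and preference were measured at 30 min, 6 h and 24 h. Analysis was repeated-measures ANOVA with Newman–Keuls.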

humans = settings: cited from earlier work
[2] = oral administration, ref Shaffer et al., 2009, cited from earlier work
[3] = system: rats self-administering 10% ethanol; test: Repeated; format: in vivo
Summary of the method: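 Rats trained on FR3 10% ethanol self-administration reached stable baseline and were randomised to drug or saline. Test compound (10 mg/kg s.c.) or saline was given 30 min before each session on 5 consecutive days, with lever presses recorded daily. Post-treatment baseline was taken 24 h after the last dose. The day after a cage change (day 3) was excluded. Analysis was two-way ANOVA with Newman–Keuls (n = 6–7).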

human α4β2 nAChRs = human α4β2 nAChRs (Homo sapiens, UniProt P17787+P43681); format: cell-based
Summary of the method: (§1)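 HEK293 lines stably transfected with human α3β4 or α4β2 nAChRs. Cells were loaded in growth medium with Calcium Green-1 (2 µM final) mixed 1:1 with 20% pluronic F-127, then read on FLIPR (ex 488, em 516 nm). Agonism was a single compound addition compared with 100 µM ACh. Inhibition used 2 min pretreatment then 30 µM ACh, with ΔF taken relative to vehicle-pretreated wells. Runs were in quadruplicate, with EC50/IC50 from concentration curves.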

[4] = in vivo; ref Obach et al., 2006; Shaffer et al., 2009; cited from earlier work
[5] = system: Wistar rats self-administering 10% ethanol; test: Operant self-administration of 10% ethanol; format: in vivo; settings: 10 mg/kg s.c., 30 minutes before session
Summary of the method: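 Wistar rats were trained on FR3 (0.1 ml reward), 30 min daily sessions Mon–Fri, to press for 10% (v/v) ethanol. Test compound or saline was given s.c. either 30 min or 2 h before the session, depending on compound. Injections were 7 days apart in a Latin square, with the normal schedule between them. Active lever presses were analysed by repeated-measures ANOVA with Newman–Keuls (n = 8–13).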

human α3β4 nAChRs [6] = target: T1, human α3β4 nAChRs (Homo sapiens, UniProt P30926+P32297); format: cell-based
Summary of the method: as §1

[7] = Rat pharmacokinetics, unbound brain concentrations; format: in vivo, Sprague-Dawley rats
Summary of the method: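 Sprague-Dawley rats were dosed s.c. at 1, 5 or 10 mg/kg. Unbound brain concentration (Cb,u) was estimated over time using an LC-MS/MS assay combined with tissue binding, with values in nM and n = 2 per time point.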

rats consuming ethanol = settings: 1 and 2 mg/kg; ref Steensland et al., 2007; cited from earlier work
human α3β4 nAChRs [8] = target: T1, human α3β4 nAChRs; settings: ref Rollema et al., 2007; cited from earlier work
[9] = clinically tested as a smoking cessation aid, ref Pfizer, data on file
[10] = male, Sprague-Dawley, rat, brain (unbound), subcutaneous, 10 mg/kg

T1 sequence (P32297 32-505): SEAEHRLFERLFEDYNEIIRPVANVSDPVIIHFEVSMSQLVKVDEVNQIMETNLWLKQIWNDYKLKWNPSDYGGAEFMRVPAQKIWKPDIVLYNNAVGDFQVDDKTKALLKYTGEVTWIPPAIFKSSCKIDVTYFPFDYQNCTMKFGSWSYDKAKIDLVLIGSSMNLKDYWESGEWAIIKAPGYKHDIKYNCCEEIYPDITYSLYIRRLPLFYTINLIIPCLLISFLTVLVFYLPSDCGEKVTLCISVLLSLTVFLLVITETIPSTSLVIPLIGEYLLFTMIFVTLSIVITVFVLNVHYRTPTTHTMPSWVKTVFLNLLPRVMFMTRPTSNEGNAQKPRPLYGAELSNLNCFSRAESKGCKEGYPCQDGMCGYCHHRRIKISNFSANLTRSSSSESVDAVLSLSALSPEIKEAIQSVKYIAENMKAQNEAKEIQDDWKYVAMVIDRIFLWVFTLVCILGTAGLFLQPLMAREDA
T1 sequence (P30926 22-498): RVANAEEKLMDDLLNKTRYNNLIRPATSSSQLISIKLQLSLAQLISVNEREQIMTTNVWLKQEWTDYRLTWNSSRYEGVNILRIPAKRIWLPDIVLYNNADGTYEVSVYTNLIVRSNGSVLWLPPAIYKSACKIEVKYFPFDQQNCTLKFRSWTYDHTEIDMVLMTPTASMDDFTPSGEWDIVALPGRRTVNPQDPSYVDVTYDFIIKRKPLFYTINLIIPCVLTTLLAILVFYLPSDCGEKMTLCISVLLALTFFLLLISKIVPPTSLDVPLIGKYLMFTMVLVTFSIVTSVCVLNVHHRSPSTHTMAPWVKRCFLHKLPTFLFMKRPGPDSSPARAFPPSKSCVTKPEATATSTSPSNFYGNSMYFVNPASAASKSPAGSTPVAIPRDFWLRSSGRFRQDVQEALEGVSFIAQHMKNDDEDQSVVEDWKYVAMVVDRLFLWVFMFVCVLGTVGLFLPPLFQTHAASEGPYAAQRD
human α4β2 nAChRs, sequence (P43681 29-627 limits assumed): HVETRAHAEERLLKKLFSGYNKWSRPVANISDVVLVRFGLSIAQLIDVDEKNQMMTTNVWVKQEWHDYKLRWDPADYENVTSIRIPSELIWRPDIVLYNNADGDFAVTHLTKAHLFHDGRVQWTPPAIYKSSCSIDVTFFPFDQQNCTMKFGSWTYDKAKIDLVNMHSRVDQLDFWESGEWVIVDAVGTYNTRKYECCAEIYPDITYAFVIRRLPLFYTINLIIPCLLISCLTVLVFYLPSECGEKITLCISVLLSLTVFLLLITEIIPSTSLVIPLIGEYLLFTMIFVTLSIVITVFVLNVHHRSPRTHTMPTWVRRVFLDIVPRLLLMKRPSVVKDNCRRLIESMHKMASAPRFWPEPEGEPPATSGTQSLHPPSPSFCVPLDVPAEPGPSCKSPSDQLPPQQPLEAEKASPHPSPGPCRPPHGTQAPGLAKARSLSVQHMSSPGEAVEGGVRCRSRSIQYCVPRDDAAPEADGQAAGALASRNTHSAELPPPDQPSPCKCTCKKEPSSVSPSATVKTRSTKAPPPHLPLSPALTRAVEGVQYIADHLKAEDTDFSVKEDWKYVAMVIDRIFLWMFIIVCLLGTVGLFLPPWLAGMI
human α4β2 nAChRs, sequence (P17787 26-502): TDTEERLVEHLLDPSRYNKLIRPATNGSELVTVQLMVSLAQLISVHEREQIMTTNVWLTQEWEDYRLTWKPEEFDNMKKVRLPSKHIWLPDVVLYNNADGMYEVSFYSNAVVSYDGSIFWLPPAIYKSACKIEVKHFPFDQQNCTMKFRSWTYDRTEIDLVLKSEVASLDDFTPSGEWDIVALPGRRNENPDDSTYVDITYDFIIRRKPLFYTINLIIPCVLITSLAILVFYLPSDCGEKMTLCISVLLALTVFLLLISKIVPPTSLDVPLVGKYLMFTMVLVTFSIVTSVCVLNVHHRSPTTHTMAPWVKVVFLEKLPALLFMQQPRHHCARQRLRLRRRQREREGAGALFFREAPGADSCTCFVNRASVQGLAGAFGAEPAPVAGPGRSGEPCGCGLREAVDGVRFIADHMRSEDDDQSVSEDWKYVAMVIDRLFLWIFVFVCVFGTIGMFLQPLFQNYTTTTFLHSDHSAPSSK
α6/4β4 nAChRs, sequence (Q15825 26-239): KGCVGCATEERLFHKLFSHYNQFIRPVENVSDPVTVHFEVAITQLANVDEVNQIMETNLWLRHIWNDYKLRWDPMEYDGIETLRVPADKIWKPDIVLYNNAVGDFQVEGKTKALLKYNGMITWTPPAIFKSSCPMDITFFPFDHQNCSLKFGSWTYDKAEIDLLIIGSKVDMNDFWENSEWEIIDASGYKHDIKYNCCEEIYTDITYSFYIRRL
α6/4β4 nAChRs, sequence (P43681 241-627): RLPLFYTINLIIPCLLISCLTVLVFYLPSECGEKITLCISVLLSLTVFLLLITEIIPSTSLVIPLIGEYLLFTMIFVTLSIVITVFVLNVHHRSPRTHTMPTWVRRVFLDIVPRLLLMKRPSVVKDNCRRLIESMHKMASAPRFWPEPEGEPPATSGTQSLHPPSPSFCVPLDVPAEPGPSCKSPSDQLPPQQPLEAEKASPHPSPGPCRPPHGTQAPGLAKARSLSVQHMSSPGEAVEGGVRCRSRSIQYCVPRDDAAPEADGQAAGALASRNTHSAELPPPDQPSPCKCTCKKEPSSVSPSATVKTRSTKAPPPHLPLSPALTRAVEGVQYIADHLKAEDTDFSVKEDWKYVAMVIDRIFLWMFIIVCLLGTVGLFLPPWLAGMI
α6/4β4 nAChRs, sequence (P30926 22-498): as the sequence (P30926 22-498) above

## COCC[C@H]1CC2CN3CCc4c([nH]c5ccccc45)[C@](C(=O)OC)(C2)[C@H]13 [18-MC, 18-methoxycoronaridine]
α4β2 nAChRs
  effect at α4β2 nAChRs: no effect

## FC(F)(F)c1ccc2c(c1)[C@@H]1CNC[C@H]2C1 [CP-601932, (1S,5R)-2,3,4,5-tetrahydro-7-(trifluoromethyl)-1,5-methano-1H-3-benzazepine]
α6/4β4 nAChRs
  fold higher affinity for α3β4 than for α6/4β4 nAChRs: at least 10 fold
[1]; 5 mg/kg s.c., at 30 minutes
  ethanol consumption vs vehicle: significantly decreased high voluntary ethanol consumption
[1]; 10 mg/kg s.c., 6 h and 24 h time points
  ethanol consumption vs vehicle: decreased ethanol consumption
[1]; 10 mg/kg s.c., at 30 minutes
  ethanol consumption vs vehicle: significantly decreased high voluntary ethanol consumption
[1]; highest dose (10 mg/kg s.c.), all time points
  preference for ethanol over water vs vehicle: decreased the preference for ethanol over water
humans; clinical trial as potential smoking cessation aid
  side effects indicative of ganglion blocking effects: did not show side effects indicative of ganglion blocking effects
humans; [9]
  abstinence rate: moderate two-fold increase in abstinence rate that was not statistically significant
  tolerability / safety in humans: safe in humans; also recorded: generally well tolerated
[2]; rats
  brain penetration: extensive brain penetration
[2]
  absorption: well absorbed
  half-life: long half-life
[3]; 10 mg/kg s.c. for 5 days, compared to baseline
  rebound in active lever presses after end of chronic treatment: no rebound increase in active lever presses
[3]; 10 mg/kg s.c. once per day for 5 consecutive days, 30 minutes before session
  active lever presses for 10% ethanol vs vehicle: decreased active lever presses
Human α4β2 nAChRs
  EC50: > 30000 nM
  IC50: 114 ± 29 nM
Human α4β2 nAChRs; α4β2
  Activation of α4β2 nAChRs (Ca2+ fluorescence): no measurable change in Ca2+-fluoresence
[4]
  active metabolites: not formed in vivo
[5]
  active lever presses for 10% ethanol vs vehicle: significantly decreased the number of presses on the active lever
Human α3β4 nAChRs [6]; Activation EC50, α3β4, vs 100 μM ACh
  EC50: 2920 ± 320 nM
Human α3β4 nAChRs [6]; IC50 for inhibition of α3β4 nAChRs, range given in text for both compounds
  IC50: 100 to 300 nM
Human α3β4 nAChRs [6]; Inhibition IC50, α3β4, 2 min pre-application, 30 μM ACh challenge
  IC50: 257 ± 41 nM
[7]; 10 mg/kg s.c., at 30 minutes
  maximal unbound brain concentration Cb,u: 710 nM
[7]; [10]
  concentration at 5 h: 530 nM
  concentration at 24 h: 85 nM

## c1cnc2cc3c(cc2n1)[C@@H]1CNC[C@H]3C1 [Varenicline]
[4]
  active metabolites: not formed in vivo
Rats consuming ethanol
  ethanol intake: significantly reduce ethanol intake
Human α3β4 nAChRs [8]
  Activation Efficacy (% vs ACh): 93.5 ± 1.4 (5) % vs ACh
